For orientation: IC50 means the concentration that inhibits the measured activity by half. In general, ED50 refers to the midpoint of the dose-response relation. Usually Tmax stands for the time from dosing to the highest level. Usually AUC(0-t) stands for the area under the concentration-time curve up to a stated or last time point. Broadly, the Vd is the apparent volume that relates the amount in the body to the concentration in plasma or blood. In general, Cmax refers to the maximum level reached in the sampled fluid or tissue. As usually defined, the clearance is the rate of elimination divided by the concentration. As usually defined, the half-life is how long it takes for the measured level to halve. For orientation: AUC(0-inf) means the area under the concentration-time curve extrapolated to infinity. The low end stands for less exposure, the high end for more exposure. For orientation: bioavailability means the share of a dose that reaches the circulation, judged against a reference dose that is usually intravenous.

For data set [1], the system named is Plasmodium falciparum. Briefly: Antimalarial activity against Plasmodium falciparum 3D7A infected in human RBC after 48 hrs by [3H]-hypoxanthine incorporation assay. It counts as functional.
In data set [2] the test system is Plasmodium yoelii. Briefly: Schizontocidal activity against Plasmodium yoelii infected in CD1 mouse administered via oral gavage as qd for 4 days starting 1 hr post infection by YOYO-1 dye-based flow cytometric method. The format is functional. The method in brief:
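Blood schizontocidal activity was tested in a modified 4-day suppressive test in mice infected with P. yoelii. Four oral doses were given by gavage over four days.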
In general terms: In flow cytometry, cells or beads pass a laser one at a time.

A short description of data set [3]: Tmax in CD1 mouse at 9.354 mg/kg administered via oral gavage by LC-MS/MS method. It counts as ADME, organism-based. The settings on record: in vivo. The method in brief: (§1)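 Specific pathogen-free female CD1 (Hsd:ICR) mice, 8–10 weeks old, housed in the institutional animal facility. Each compound was given intravenously at a low dose and orally at a higher dose. Vd, clearance, t1/2, Cmax, Tmax, AUC0-t, AUC∞ and %F were derived from plasma exposure after each route.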

Data set [4] is described as follows: AUC (0 to t) in CD1 mouse at 9.354 mg/kg administered via oral gavage by LC-MS/MS method. The format is ADME, organism-based. The settings on record: in vivo. The method in brief: (§2)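 Specific pathogen-free female CD1 (Hsd:ICR) mice, 8 to 10 weeks old. Each compound was given as an intravenous dose and an oral dose at the levels listed. Parameters reported: Vd, clearance, t1/2, Cmax, Tmax, AUC0-t, AUC∞ and %F.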

The nature of data set [5]: Volume of distribution in CD1 mouse at 0.195 mg/kg, iv as bolus dose by LC-MS/MS method. It counts as ADME, organism-based. The settings on record: in vivo. The method in brief: as §1
Data set [6] in a line: Cmax in CD1 mouse at 9.354 mg/kg administered via oral gavage by LC-MS/MS method. The settings on record: in vivo. The format is ADME, organism-based. Also on record: dose 9.354 mg/kg, route oral. The procedure, abridged: as §2
Data set [7] can be described thus: Clearance in CD1 mouse at 0.195 mg/kg, iv as bolus dose by LC-MS/MS method. It counts as ADME, organism-based. As to conditions: in vivo. The method in brief: as §2
Data set [8] can be described thus: Half life in CD1 mouse at 0.195 mg/kg, iv as bolus dose by LC-MS/MS method. It counts as ADME, organism-based. As to conditions: in vivo. The procedure, abridged:
as §2

Data set [9] is described as follows: AUC (infinity) in CD1 mouse at 9.354 mg/kg administered via oral gavage by LC-MS/MS method. It counts as ADME, organism-based. Also on record: dose 9.354 mg/kg, route oral, time infinity. As to conditions: in vivo. The procedure, abridged:
as §2

In data set [10] the target is serum albumin (Homo sapiens, UniProt P02768). The data set can be described thus: Binding affinity to human serum albumin by HPLC method. The format is ADME. As to conditions: read-out: PB (converted).
A short description of data set [11]: Oral bioavailability in CD1 mouse at 9.354 mg/kg administered via gavage by LC-MS/MS method. The format is ADME, organism-based. The settings on record: in vivo. The procedure, abridged:
as §1

Data set [12] can be described thus: Volume of distribution in CD1 mouse at 0.17 mg/kg, iv as bolus dose by LC-MS/MS method. The settings on record: in vivo. It counts as ADME, organism-based. The method in brief: as §1
Data set [13] in a line: Tmax in CD1 mouse at 10.757 mg/kg administered via oral gavage by LC-MS/MS method. The format is ADME, organism-based. As to conditions: in vivo. The procedure, abridged:
as §1

Data set [14] is described as follows: AUC (infinity) in CD1 mouse at 10.757 mg/kg administered via oral gavage by LC-MS/MS method. The settings on record: in vivo, 10.76 mg/kg. It counts as ADME, organism-based. Also on record: dose 10.757 mg/kg, route oral, time infinity. The method in brief:
as §2

The nature of data set [15]: AUC (0 to t) in CD1 mouse at 10.757 mg/kg administered via oral gavage by LC-MS/MS method. As to conditions: in vivo. The format is ADME, organism-based. The procedure, abridged:
as §2

A short description of data set [16]: Cmax in CD1 mouse at 10.757 mg/kg administered via oral gavage by LC-MS/MS method. The format is ADME, organism-based. Also on record: dose 10.757 mg/kg, route oral. As to conditions: in vivo, 10.76 mg/kg. The method in brief:
as §2

Data set [17] can be described thus: Oral bioavailability in CD1 mouse at 10.757 mg/kg administered via gavage by LC-MS/MS method. As to conditions: in vivo. The format is ADME, organism-based. The procedure, abridged:
as §2

A short description of data set [18]: Clearance in CD1 mouse at 0.17 mg/kg, iv as bolus dose by LC-MS/MS method. It counts as ADME, organism-based. The settings on record: in vivo. The method in brief: as §2
Data set [19] can be described thus: Half life in CD1 mouse at 0.17 mg/kg, iv as bolus dose by LC-MS/MS method. It counts as ADME, organism-based. The settings on record: in vivo. The method in brief:
as §2

Structures are written as SMILES.

Sequence of serum albumin (P02768 whole entry): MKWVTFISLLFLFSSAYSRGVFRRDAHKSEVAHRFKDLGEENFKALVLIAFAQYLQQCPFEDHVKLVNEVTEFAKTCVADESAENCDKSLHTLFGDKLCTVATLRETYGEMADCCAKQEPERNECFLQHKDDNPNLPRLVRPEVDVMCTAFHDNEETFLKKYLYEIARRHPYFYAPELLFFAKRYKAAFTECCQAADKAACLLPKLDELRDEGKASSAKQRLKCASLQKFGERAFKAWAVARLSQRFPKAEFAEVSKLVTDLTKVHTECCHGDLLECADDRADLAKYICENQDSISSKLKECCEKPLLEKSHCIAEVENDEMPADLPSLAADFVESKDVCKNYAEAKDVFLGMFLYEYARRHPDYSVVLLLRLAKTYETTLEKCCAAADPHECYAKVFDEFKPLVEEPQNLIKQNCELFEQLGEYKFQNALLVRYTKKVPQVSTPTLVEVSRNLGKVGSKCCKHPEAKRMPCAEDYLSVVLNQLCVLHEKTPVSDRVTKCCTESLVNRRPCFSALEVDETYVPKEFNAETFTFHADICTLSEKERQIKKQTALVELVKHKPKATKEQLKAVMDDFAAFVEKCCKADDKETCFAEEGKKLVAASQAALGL

For the molecule `Cc1[nH]c(C)c(-c2ccc(OCc3ccccc3C(F)(F)F)nc2)c(=O)c1Br`, in data set [1], half-maximal inhibition (IC50) was put at 0.011 µM.

Molecule `Cc1[nH]c(C)c(-c2ccc(OCc3ccccc3C(F)(F)F)nc2)c(=O)c1Cl` returned an IC50 in [1] of 0.01 µM.

`Cc1[nH]c(C)c(-c2ccc(C#Cc3ccc(C(F)(F)F)cc3)nc2)c(=O)c1Br`: the IC50 in [1] came out at 0.058 µM.

For the molecule `Cc1[nH]c(C)c(-c2ccc(-c3ccc(F)cc3)nc2)c(=O)c1Br`, in data set [1], half-maximal inhibition (IC50) was put at 0.129 µM.

In the case of `Cc1[nH]c(CO)c(Cl)c(=O)c1-c1ccc(Oc2ccc(OC(F)(F)F)cc2)cc1`, the midpoint of inhibition in [1], the IC50, lay at 0.133 µM.

Regarding `Cc1[nH]c(C)c(-c2ccc(OCc3ccc(F)cc3)nc2)c(=O)c1Cl`, half-maximal inhibition in data set [1] (IC50) required 0.033 µM.

Take `Cc1[nH]c(C)c(-c2ccc(OCc3cccc(C(F)(F)F)c3)nc2)c(=O)c1Br`: the IC50 in data set [1] was 0.004 µM.

In data set [1], `Cc1[nH]c(C)c(-c2ccc(-c3ccccc3Cl)nc2)c(=O)c1Br` had an IC50 of 0.044 µM.

`Cc1[nH]c(C)c(-c2ccc(-c3ccc(Cl)cc3)nc2)c(=O)c1Br` yielded an IC50 in data set [1] of 0.11 µM.

Molecule `Cc1[nH]c(C)c(-c2ccc(-c3ccc(C(F)(F)F)cc3C(F)(F)F)nc2)c(=O)c1Br` yielded an IC50 in data set [1] of 0.006 µM.

In turn, `Cc1[nH]c(C)c(-c2ccc(CCc3cccc(C(F)(F)F)c3)nc2)c(=O)c1Cl` displayed an IC50 in data set [1] of 0.007 µM.

For the molecule `Cc1[nH]c(C)c(-c2ccc(-c3cccc(C(F)(F)F)c3)nc2)c(=O)c1Br`, in [1], the IC50 stood at 0.007 µM.

Take `Cc1[nH]c(C)c(-c2ccc(-c3cccc(C(F)(F)F)c3)nc2)c(=O)c1Cl`: in [2], it took a dose of 1.2 mg/kg to reach the 50% effect level (ED50). In addition, in data set [3], the Tmax stood at 3 h. Further, in [4], the area under the curve AUC(0-t) is 39.5 µg·h/mL. In addition, in data set [5], the Vd was 0.68 L/kg. In [6], the Cmax was found to be 2470 ng/mL. The molecule also yielded a clearance in data set [7] of 1.52 mL/min/kg. Besides, half-maximal inhibition in data set [1] (IC50) was put at 0.04 µM. Further, the half-life in [8] is 5.13 h. The molecule also showed a total exposure AUC(0-inf) in [9] of 39.5 µg·h/mL. In addition, the fraction unbound in data set [10] was 0.05. Further, in data set [11], the bioavailability was 38.7%.

Consider `Cc1[nH]c(C)c(-c2ccc(OCc3ccc(C(F)(F)F)cc3)nc2)c(=O)c1Cl`, for which the half-inhibitory concentration (IC50) in data set [1] amounted to 0.005 µM.

`Cc1[nH]c(C)c(-c2ccc(OCc3ccc(F)cc3)nc2)c(=O)c1Br`: the IC50 in data set [1] stood at 0.01 µM.

For `Cc1[nH]c(C)c(-c2ccc(-c3ccccc3F)nc2)c(=O)c1Br`, the IC50 in data set [1] came out at 0.064 µM.

As to `Cc1[nH]c(C)c(-c2ccc(OCc3cc(F)cc(F)c3)nc2)c(=O)c1Br`, 0.04 µM corresponded to half-maximal inhibition in data set [1] (IC50).

In [1], `Cc1[nH]c(C)c(-c2ccc(-c3ccc(C#N)cc3)nc2)c(=O)c1Br` had an IC50 of 0.329 µM.

Take `Cc1[nH]c(CO)c(-c2ccc(-c3ccc(C(F)(F)F)cc3F)nc2)c(=O)c1Cl`: the 50% effect level in [2] (ED50) was put at a dose of 0.2 mg/kg. Also, the IC50 in data set [1] was determined as 0.005 µM. In addition, the fraction unbound in data set [10] is 0.06.

In turn, `Cc1[nH]c(C)c(-c2ccc(C#Cc3ccc(C(F)(F)F)cc3)nc2)c(=O)c1Cl` came in with an IC50 in [1] of 0.097 µM.

The molecule `Cc1[nH]c(C)c(-c2ccc(-c3ccc(OC(F)(F)F)cc3)nc2)c(=O)c1Cl` came in with a 50% effective dose (ED50) in data set [2] of 0.15 mg/kg. Besides, the volume of distribution (Vd) in data set [12] stood at 0.85 L/kg. The time of peak concentration (Tmax) in [13] came to 10 h. The molecule further came in with an AUC(0-inf) in data set [14] of 187 µg·h/mL. The molecule further yielded a concentration for half-maximal inhibition (IC50) in data set [1] of 0.02 µM. In data set [15], this molecule registered an AUC(0-t) of 167 µg·h/mL. Besides, in data set [16], the Cmax was determined as 2290 ng/mL. For the same molecule, the bioavailability in data set [17] is 54.9%. In [18], this molecule displayed a clearance of 0.53 mL/min/kg. The fraction unbound in [10] is 0.04. Moreover, the half-life in data set [19] was 18.7 h.
